Like-named read-outs stand apart in the source and are kept apart here.
What was measured:
[1] = compared with levels in BDL mice of the current study; cited from earlier work
[2] = Oral pharmacokinetic profile of A3907 and A3309 in BDL mice; type: in vivo, mouse
Summary of the method: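 Adult male C57BL/6 mice with bile duct ligation received the test compound or a gut-restricted ASBT inhibitor by mouth at 3 or 10 mg/kg once daily for 7 days. Plasma exposure was profiled and set against normal wild-type mice dosed under the same conditions.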

[3] = biological target: T1, ileal ASBT (Mus musculus, UniProt P70172); experiment: Pharmacodynamic study in normal wild-type C57BL/6N mice; type: in vivo
T1 sequence (P70172 1-348): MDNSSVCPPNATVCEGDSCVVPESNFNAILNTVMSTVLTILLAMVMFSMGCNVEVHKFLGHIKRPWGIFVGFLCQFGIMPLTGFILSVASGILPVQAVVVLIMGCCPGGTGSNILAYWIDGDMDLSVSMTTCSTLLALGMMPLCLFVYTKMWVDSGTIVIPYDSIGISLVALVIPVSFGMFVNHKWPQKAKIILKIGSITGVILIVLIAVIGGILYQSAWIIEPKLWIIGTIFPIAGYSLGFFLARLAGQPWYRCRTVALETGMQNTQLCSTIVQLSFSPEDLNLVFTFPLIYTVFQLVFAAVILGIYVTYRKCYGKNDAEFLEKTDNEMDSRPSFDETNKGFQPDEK
Summary of the method: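 Adult C57BL/6N mice (13–14 weeks) were gavaged daily for 8 days with the test compound at 3 or 10 mg/kg/d or with vehicle (0.5% CMC + 0.1% Tween 80). Feces were collected between days 6 and 7 and urine 2 h after the day-8 terminal dose. Total bile acids were measured with commercial kits and compared with vehicle by 1-way ANOVA with Dunnett post hoc test.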

[4] = system: BDL mice; experiment: Bile duct ligation; type: in vivo, mouse; conditions: 3 mg/kg/d
Summary of the method: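 Male mice on a C57BL/6J background, age-matched, underwent bile duct ligation. Oral gavage dosing started 3 days after surgery and continued once daily for 11 days, with the comparator ASBT inhibitor at 3 mg/kg. Blood for serum biochemistry was taken by cardiac puncture at sacrifice. RNAseq was run on RNA from terminal liver samples (15 mg fresh tissue).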

[5] = pediatric, cited from earlier work
[6] = system: Mdr2 −/− mice; conditions: cited from earlier work
[7] = 11 days, A3907 vs A3309 comparison
[8] = progressive familial intrahepatic cholestasis

CCCCC1(CCCC)CN(c2ccccc2)c2cc(SC)c(OCC(=O)N[C@@H](C(=O)NCC(=O)O)c3ccccc3)cc2S(=O)(=O)C1 [A3309]
systemic exposure in humans at the therapeutically relevant dose [1]: several-fold lower than levels demonstrating signs of efficacy in BDL mice | serum levels compared with A3907 ([2]; BDL mice, 3 or 10 mg/kg oral daily): significantly lower than A3907 | plasma exposure in BDL mice relative to normal WT mice ([2]; same experimental conditions, WT data not shown): ~ 6 fold | urine BA levels ([3]; normal mice, oral 3 and 10 mg/kg/d, 2 hours after dose on day 8): did not change | fecal BA levels ([3]; normal nonfasted mice, oral 3 and 10 mg/kg/d once daily for 7 days, vs vehicle): significant elevation of fecal BA levels | serum and biliary BAs levels [4, 7]: attenuated BA levels in a nonsignificant fashion | urinary BA excretion [4, 7]: induced urinary BA excretion to some extent | number of dysregulated hepatic genes normalized ([4]; liver RNAseq, of 5790 DEGs vs sham): 15

CCCCC1(CCCC)CN(c2ccccc2)c2cc(SC)c(OCC(=O)N[C@@H](C(=O)N[C@@H](CC)C(=O)O)c3ccc(O)cc3)cc2S(=O)(=O)N1 [A4250, odevixibat]
BA load [5, 8]: reduced | pruritus [5, 8]: decreased | BA levels in serum and bile [6]: reduced | cholestatic liver disease [6]: improved

CCCCC1(CCCC)CS(=O)(=O)c2ccc(N(C)C)cc2[C@@H](c2ccc(OCCCC[N+]34CCN(CC3)CC4)cc2)[C@H]1O [SC-435]
BA levels in serum and bile [6]: reduced | cholestatic liver disease [6]: improved

CCCCC1(CCCC)CS(=O)(=O)c2ccc(N(C)C)cc2[C@@H](c2ccc(OCc3ccc(C[N+]45CCN(CC4)CC5)cc3)cc2)[C@H]1O [maralixibat]
BA load ([5]; Alagille syndrome): reduced | pruritus ([5]; Alagille syndrome): decreased

— paper PMC10442107 (Hepatology (Baltimore, Md.), 2023)
